The record followed here is ChEMBL document CHEMBL1153001 (Eur J Med Chem, 2009).

For data set [1], the system named is Human alphaherpesvirus 3. In words: Antiviral activity against Varicella zoster virus YS infected in human HEL cells assessed as inhibition of virus induced cytopathicity after 5 days. The class given is functional, organism-based. The settings on record: Human alphaherpesvirus 3, YS, 120 h. An outline of the steps:
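Confluent HEL cell cultures infected with 20 PFU/well VZV; after 2 h adsorption, residual virus removed and serial compound dilutions added. Incubated 5 days at 37 °C, 5% CO2, then fixed and stained. Plaques counted against untreated control. EC50 = concentration cutting plaque formation by 50%.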

Data set [2] concerns Human alphaherpesvirus 3. Briefly: Ratio of compound EC50 to RA-5021 EC50 for Varicella zoster virus OKA infected in human HEL cells assessed as inhibition of virus induced cytopathicity after 5 days. The format is functional. A general note: Cytopathic effects are the visible damage that an infection or toxin causes in cultured cells.
Data set [3] concerns Human betaherpesvirus 5. Briefly: Antiviral activity against human cytomegalovirus Davis infected in human HEL cells assessed as inhibition of virus-induced cytopathicity after 7 days post infection. The class given is functional, organism-based. The following applies: Human betaherpesvirus 5, Davis, 168 h. In a few lines: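 Confluent HEL cell cultures in microtiter plates inoculated with 100 PFU CMV. After 2 h adsorption, residual virus removed and cells incubated with varying compound concentrations. Read once cytopathicity was complete in virus controls, usually 7 days post-infection. EC50 = concentration giving 50% reduction in plaque formation/cytopathicity.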

Data set [4] can be described thus: Cytotoxicity against human HEL cells assessed as reduction in cell growth after 3 days. The class given is cell-based. An outline of the steps: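 HEL cell suspensions seeded into wells holding varying compound concentrations. Grown 3 days at 37 °C in humidified CO2 incubator. Viable cells counted with a Coulter Counter. CC50 = concentration lowering viable cell number by 50%.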

Data set [5] deals with Human betaherpesvirus 5. Briefly: Antiviral activity against human cytomegalovirus AD169 infected in human HEL cells assessed as inhibition of virus-induced cytopathicity after 7 days post infection. The class given is functional, organism-based. The settings on record: Human betaherpesvirus 5, AD169, HEL, 168 h. In a few lines: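 Confluent HEL cell cultures in microtiter plates inoculated with 100 PFU CMV. After 2 h adsorption, residual virus removed and cells incubated with varying compound concentrations. Read once cytopathicity was complete in virus controls, usually 7 days post-infection.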

Data set [6] has as its system Human alphaherpesvirus 3. In words: Antiviral activity against Varicella zoster virus OKA infected in human HEL cells assessed as inhibition of virus-induced cytopathicity after 5 days. The class given is functional, organism-based. The following applies: Human alphaherpesvirus 3, OKA, 120 h. An outline of the steps:
(§1)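 Confluent HEL cell cultures infected with 20 PFU/well VZV; after 2 h adsorption, residual virus removed and serial compound dilutions added. Incubated 5 days at 37 °C, 5% CO2, then fixed and stained. Plaques counted against untreated control.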

In data set [7] the test system is Human alphaherpesvirus 3. In words: Ratio of compound EC50 to RA-5021 EC50 for Varicella zoster virus YS infected in human HEL cells assessed as inhibition of virus induced cytopathicity after 5 days. The format is functional.
Data set [8] concerns Human alphaherpesvirus 3. Briefly: Antiviral activity against thymidine kinase deficient Varicella zoster virus 07/1 infected in human HEL cells assessed as inhibition of virus-induced cytopathicity after 5 days. The settings on record: Human alphaherpesvirus 3, 07/1, HEL, 120 h. The class given is functional, organism-based. In a few lines: as §1
Data set [9] can be described thus: Cytotoxicity against human HEL cells assessed as microscopically detectable morphological alterations after 3 days. The format is cell-based. In a few lines: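 HEL cell cultures exposed to varying compound concentrations. Cells examined microscopically for changes in morphology. MCC = lowest concentration producing a detectable alteration of cell morphology.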

Data set [10] concerns Human alphaherpesvirus 3. Briefly: Ratio of compound EC50 to Acyclovir EC50 for Varicella zoster virus OKA infected in human HEL cells assessed as inhibition of virus induced cytopathicity after 5 days. The format is functional.
Data set [11] has as its system Human alphaherpesvirus 3. In words: Ratio of compound EC50 to Acyclovir EC50 for Varicella zoster virus YS infected in human HEL cells assessed as inhibition of virus induced cytopathicity after 5 days. The format is functional.

On to `O=c1c2ncn(CC3(CO)CC3CO)c2nc2[nH]c(-c3ccc(Br)s3)cn12` (centres undefined), for which the EC50 (as a rule, the concentration giving half of the maximal effect) with Human alphaherpesvirus 3 [1] was 0.87 µM; with Human betaherpesvirus 5 [3], 76.5 µM; with Human betaherpesvirus 5 [5] it was greater than 100 µM; in the data set with Human alphaherpesvirus 3 [6], 0.93 µM; in the data set on Human alphaherpesvirus 3 [8], greater than 100 µM. For the same molecule, the results for the Ratio EC50 in the data set with Human alphaherpesvirus 3 [2] and in the data set on Human alphaherpesvirus 3 [7] were 7 and 2.9, respectively. Further, the CC50 (as a rule, the concentration at which the toxic effect on the cells reaches its halfway point) at 72 h in data set [4] is greater than 100 µM. The MCC at 72 h in [9] was greater than 100 µM.

Turning to `O=c1c2ncn(CC3(CO)CC3CO)c2nc2[nH]c(-c3ccccc3)cn12` (centres undefined), the “Ratio EC50” value worked out at 3 with Human alphaherpesvirus 3 [2] and 2 in the data set on Human alphaherpesvirus 3 [7].

As to `Nc1nc(O)c2ncn(CC3(CO)CC3CO)c2n1` (centres undefined), the EC50 with Human alphaherpesvirus 3 [1] worked out at 0.3 µM; in the data set on Human betaherpesvirus 5 [3], 44.7 µM; in the data set with Human betaherpesvirus 5 [5], 100 µM; in the data set on Human alphaherpesvirus 3 [6], 0.13 µM; with Human alphaherpesvirus 3 [8], 25.8 µM. Also, the CC50 at 72 h in data set [4] is greater than 100 µM. Besides, the “Ratio EC50” value was determined as 14 with Human alphaherpesvirus 3 [10] and 7 with Human alphaherpesvirus 3 [11]. For the same molecule, in [9], the MCC at 72 h is greater than 100 µM.

As for `O=c1c2ncn(CC3(CO)CC3CO)c2nc2[nH]c(-c3ccco3)cn12` (cis isomer), the EC50 with Human alphaherpesvirus 3 [1] is 0.64 µM; in the data set on Human betaherpesvirus 5 [3], greater than 100 µM; in the data set with Human betaherpesvirus 5 [5] it was greater than 100 µM; with Human alphaherpesvirus 3 [6], 0.42 µM; in the data set with Human alphaherpesvirus 3 [8], greater than 100 µM. Further, the Ratio EC50 with Human alphaherpesvirus 3 [2] came out at 3.2; with Human alphaherpesvirus 3 [7], 2.1. Also, the CC50 at 72 h in [4] was greater than 100 µM. In addition, in data set [9], the MCC at 72 h was greater than 100 µM.

As for `Nc1ccn(C[C@@H](CO)OCP(=O)(O)O)c(=O)n1` [CIDOFOVIR], in [4], the CC50 at 72 h worked out at 54 µM. Moreover, the EC50 with Human betaherpesvirus 5 [5] stood at 1.6 µM. Further, the MCC at 72 h in data set [9] is no less than 254 µM.

`Nc1nc2c(ncn2COC(CO)CO)c(=O)[nH]1` [GANCICLOVIR]: the EC50 came out at 1.1 µM in the data set with Human alphaherpesvirus 3 [1], 12.6 µM in the data set with Human betaherpesvirus 5 [5], 0.59 µM in the data set with Human alphaherpesvirus 3 [6] and 2.5 µM in the data set on Human alphaherpesvirus 3 [8]. Further, in [4], the CC50 at 72 h is 221 µM. Besides, the MCC at 72 h in [9] was greater than 1580 µM.

As to `O=c1c2ncn(CC3(CO)CC3CO)c2nc2[nH]c(-c3cccs3)cn12` (centres undefined), the EC50 in the data set with Human alphaherpesvirus 3 [1] was 0.38 µM; with Human betaherpesvirus 5 [3], 50.2 µM; in the data set on Human betaherpesvirus 5 [5] it was greater than 100 µM; in the data set with Human alphaherpesvirus 3 [6], 0.32 µM; with Human alphaherpesvirus 3 [8], 71.5 µM. The results for the Ratio EC50 with Human alphaherpesvirus 3 [2] and with Human alphaherpesvirus 3 [7] were 2.5 and 1.3, respectively. For the same molecule, in [4], the CC50 at 72 h was greater than 100 µM. The MCC at 72 h in data set [9] is greater than 100 µM.

For `O=c1[nH]c(=O)n([C@H]2C[C@H](O)[C@@H](CO)O2)cc1/C=C/Br` [BRIVUDINE], the results for the EC50 with Human alphaherpesvirus 3 [1] and in the data set on Human alphaherpesvirus 3 [8] were 0.026 µM and 157 µM, respectively. Moreover, the CC50 at 72 h in data set [4] is 432 µM. The MCC at 72 h in [9] is greater than 1200 µM.

`O=c1c2ncn(COCCO)c2nc2[nH]c(-c3ccc(Br)s3)cn12`: the EC50 in the data set with Human alphaherpesvirus 3 [1] was 10 µM; with Human betaherpesvirus 5 [3], 100 µM; in the data set on Human betaherpesvirus 5 [5], greater than 100 µM; with Human alphaherpesvirus 3 [6], 8.7 µM; in the data set with Human alphaherpesvirus 3 [8], greater than 100 µM. The CC50 at 72 h in data set [4] is greater than 100 µM. Moreover, the MCC at 72 h in data set [9] is greater than 100 µM.

On to `O=c1c2ncn(COCCO)c2nc2[nH]c(-c3cccs3)cn12`, for which the EC50 was 7.9 µM in the data set on Human alphaherpesvirus 3 [1]; 100 µM with Human betaherpesvirus 5 [3]; greater than 100 µM in the data set on Human betaherpesvirus 5 [5]; 5.8 µM in the data set with Human alphaherpesvirus 3 [6]; greater than 100 µM with Human alphaherpesvirus 3 [8]. For the same molecule, in data set [4], the CC50 at 72 h was greater than 100 µM. The MCC at 72 h in data set [9] is greater than 100 µM.

On to `O=c1c2ncn(COCCO)c2nc2[nH]c(-c3ccco3)cn12`, for which the EC50 is greater than 100 µM with Human betaherpesvirus 5 [3], greater than 100 µM with Human betaherpesvirus 5 [5], 16.4 µM with Human alphaherpesvirus 3 [6] and greater than 100 µM in the data set on Human alphaherpesvirus 3 [8]. Further, the CC50 at 72 h in [4] was greater than 100 µM. Further, the MCC at 72 h in [9] is greater than 100 µM.

As to `Nc1nc2c(ncn2COCCO)c(=O)[nH]1` [ACYCLOVIR], the EC50 in the data set with Human alphaherpesvirus 3 [1] was 2 µM; with Human betaherpesvirus 5 [3], 45 µM. Also, the CC50 at 72 h in data set [4] turned out to be 782 µM.
